Measurements pooled from the literature.
Target: Receptor-interacting serine/threonine-protein kinase 4 (RIPK4, Homo sapiens, UniProt P57078)
Residues used in one study (P57078 1-832): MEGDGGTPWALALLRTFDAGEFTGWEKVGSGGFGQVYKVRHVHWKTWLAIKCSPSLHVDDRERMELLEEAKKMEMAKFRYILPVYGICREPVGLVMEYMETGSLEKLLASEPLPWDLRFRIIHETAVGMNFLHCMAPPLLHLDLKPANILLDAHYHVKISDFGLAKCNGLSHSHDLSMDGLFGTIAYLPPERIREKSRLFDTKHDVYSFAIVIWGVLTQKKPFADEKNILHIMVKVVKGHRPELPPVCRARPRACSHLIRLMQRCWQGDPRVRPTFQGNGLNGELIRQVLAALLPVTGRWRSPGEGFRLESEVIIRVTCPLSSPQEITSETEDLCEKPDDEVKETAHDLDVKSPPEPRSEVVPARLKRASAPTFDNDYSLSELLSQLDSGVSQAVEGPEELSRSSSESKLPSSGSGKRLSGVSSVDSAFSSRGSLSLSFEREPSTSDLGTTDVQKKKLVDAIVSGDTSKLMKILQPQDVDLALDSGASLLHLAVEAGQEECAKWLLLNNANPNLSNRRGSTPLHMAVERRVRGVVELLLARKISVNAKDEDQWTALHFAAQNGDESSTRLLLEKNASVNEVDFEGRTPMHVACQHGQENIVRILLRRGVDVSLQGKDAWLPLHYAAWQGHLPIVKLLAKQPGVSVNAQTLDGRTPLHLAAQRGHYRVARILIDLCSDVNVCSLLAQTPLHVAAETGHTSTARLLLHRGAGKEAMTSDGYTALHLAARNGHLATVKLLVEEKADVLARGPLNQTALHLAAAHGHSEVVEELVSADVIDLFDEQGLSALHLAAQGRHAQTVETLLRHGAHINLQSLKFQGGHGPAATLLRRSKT

CC(=O)c1c(NS(C)(=O)=O)c2cc(-c3ccc(Cl)cc3)c(-c3ccc(Cl)cc3Cl)nc2n(C)c1=O  remaining binding (cell-free assay, competition with immobilised ligand; 1 µM): 61%
N[C@H]1CCN(c2nccc(-c3cnn4ncccc34)n2)C1  remaining binding (binding; 1 µM): 100%
O=C(NCCCN1CCOCC1)c1ccc(Nc2nccc(-c3cc4ccccc4s3)n2)cc1  remaining binding (binding, competition with immobilised ligand; 1 µM): 47%
CS(=O)(=O)N1CCCC(NC(=O)[C@H](CCC2CCCCC2)NC(=O)c2ccc(CNc3ncnc4c3nnn4-c3ccccc3)cc2)C1 (stereo partly drawn)  remaining binding (cell-free assay, competition with immobilised ligand; 0.1 µM): 100%
COc1cnc(Nc2cccc(S(N)(=O)=O)c2)nc1N1CCN(c2ccccc2)CC1  remaining binding (binding, competition with immobilised ligand; 1 µM): 86%
Cc1cnn2ncc(-c3ccnc(N(C)C)n3)c2c1  remaining binding (binding; 1 µM): 80%
COc1ccc2c(c1)O[C@H](c1ccc(OC)c(OC)c1)C[C@@H]2NC(=O)C1(c2ccc3c(c2)OC(F)(F)O3)CC1  remaining binding (cell-free assay, competition with immobilised ligand; 1 µM): 75%
CN(c1nccc(-c2cnn3ncccc23)n1)C1CC1  remaining binding (binding; 1 µM): 100%
C[C@@H](c1ccc(-n2cnc3c(N)ncnc32)cc1)N1CCc2nn(C)c(Cc3ccccc3)c2C1=O  remaining binding (binding, competition with immobilised ligand; 0.1 µM): 40%
O=C(NCCCC1CCCCC1)c1ccc(CNC(=O)c2cnn(-c3ccccc3)c2C(F)(F)F)cc1  remaining binding (cell-free assay, competition with immobilised ligand; 0.1 µM): 58%
Nc1ncc2c(n1)-c1c([nH]c3ccc(C#CC4CC4)cc13)CCCC2  remaining binding (binding, competition with immobilised ligand; 1 µM): 100%
Cc1cnc(Nc2ccc(C(=O)N3CCC(N4CCCC4)CC3)cc2)nc1-c1cc2ccccc2s1  remaining binding (binding, competition with immobilised ligand; 1 µM): 28%
FC(F)(F)Oc1cccc(-c2cnc3ccc(-c4ccncc4)nn23)c1  remaining binding (binding, competition with immobilised ligand; 5 µM): 69%
CN1CCN(c2cnc3c(C4CCN(C(=O)c5ccc(OC(F)(F)F)cc5N)CC4)ncnc3c2)CC1  remaining binding (cell-free assay, competition with immobilised ligand; 1 µM): 100%
CN(C)c1nccc(-c2cnn3ncccc23)n1  remaining binding (binding; 1 µM): 97%
CCN1CCN(Cc2ccc(C(=O)Nc3ccc(C)c(Oc4ccc5c(c4)CC(=O)N5)c3)cc2C(F)(F)F)CC1  remaining binding (binding, competition with immobilised ligand; 1 µM): 100%
C[C@H]1CCN(c2nccc(-c3cnn4ncccc34)n2)C1  remaining binding (binding; 1 µM): 81%
CN(c1ccnc(CNc2nc(Nc3ccc4c(c3)CC(=O)N4)ncc2C(F)(F)F)n1)S(C)(=O)=O  remaining binding (cell-free assay, competition with immobilised ligand; 1 µM): 6%
F[C@@H]1CCN(c2nccc(-c3cnn4ncccc34)n2)C1  remaining binding (binding; 1 µM): 100%
O=C(c1ccc(Nc2nccc(-c3cc4ccccc4s3)n2)cc1)N1CCC(N2CCCC2)CC1  remaining binding (binding, competition with immobilised ligand; 1 µM): 30%
O=C(NCC1CCOCC1)c1n[nH]cc1NC(=O)c1c(F)cccc1F  remaining binding (binding, competition with immobilised ligand; 1 µM): 70%
